In paper PMC3171567 (Steroids, 2011):
Numbering of substitutions follows the chain as printed. Like-named read-outs stand apart in the source and are kept apart here.

What was measured:
human CYP17 [1] = target: T1, human CYP17 (Homo sapiens, UniProt P05093); details: read-out: CYP17 IC50; value for 5; cited from earlier work
LAPC-4 cells = assay: Cell proliferation / viability XTT assay, LAPC-4; assay type: cell-based; details: Homo sapiens; for GI50: LAPC4, read-out: Cell growth inhibition GI50 LAPC-4; for IC50: LAPC4, read-out: IC50 in DHT stimulated LAPC4 proliferation
Outline: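 Cells moved to steroid-free medium (phenol red-free RPMI, 5% dextran-coated charcoal-treated serum, 1% penicillin/streptomycin) 3 days before plating at 1.5 × 10^4 cells/well. After 24 h attachment, they were given steroid-free medium with ethanol vehicle, androgens and/or test compound, changed every three days. Viability was read by XTT absorbance on day 7. Each result is the average of at least three wells.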

LNCaP cells = assay: Cell proliferation / viability XTT assay, LNCaP; assay type: cell-based; details: Homo sapiens; for GI50: read-out: Cell growth inhibition GI50 LNCaP; for IC50: read-out: IC50 in DHT stimulated LNCaP cells; for inhibition at 10 µM: read-out: inhibition of LNCaP proliferation
[2] = system: prostate, seminal vesicles, and the testes; assay: Urogenital tissue weights in LAPC-4 xenograft mice; assay type: in vivo, male SCID mice; details: 31 days, 0.15 mmol/kg; 3 and 5 s.c. b.i.d., 4 and 5-acetate p.o.
Outline: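 Male SCID mice, 4–6 weeks old, housed pathogen-free with food and water ad libitum. LAPC-4 cells were scraped into DPBS, pelleted and resuspended in Matrigel (10 mg/ml) at 2.0 × 10^7 cells/mL before inoculation. Vehicle was 0.3% HPC; test compounds were given at 0.15 mmol/kg. After 31 days of treatment, prostate, seminal vesicles and testes were excised and weighed and compared with vehicle controls.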

LAPC-4 xenografts = assay: LAPC-4 prostate cancer xenograft anti-tumor efficacy; assay type: in vivo, male SCID mice; details: for effect on LAPC-4 tumor growth (in words): third study, 0.15 mmol/kg s.c. once daily; for efficacy of oral dosing (in words): 0.15 mmol/kg o.d. p.o. up to day 24
[3] = system: androgen receptor expression in LNCaP cells; assay: AR down-regulation in LNCaP cells, western blot densitometry; assay type: cell-based, human; details: for AR down-regulation (in words): highest concentration (15 μM) tested
[4] = system: AR protein in LAPC-4 tumors; assay: AR protein levels in excised LAPC-4 tumors, western blot; assay type: in vivo, male SCID mice
[5] = target: T2, wild-type AR (in LAPC-4 cells) (Homo sapiens, UniProt P10275); assay type: binding
T2 sequence (P10275 1-920): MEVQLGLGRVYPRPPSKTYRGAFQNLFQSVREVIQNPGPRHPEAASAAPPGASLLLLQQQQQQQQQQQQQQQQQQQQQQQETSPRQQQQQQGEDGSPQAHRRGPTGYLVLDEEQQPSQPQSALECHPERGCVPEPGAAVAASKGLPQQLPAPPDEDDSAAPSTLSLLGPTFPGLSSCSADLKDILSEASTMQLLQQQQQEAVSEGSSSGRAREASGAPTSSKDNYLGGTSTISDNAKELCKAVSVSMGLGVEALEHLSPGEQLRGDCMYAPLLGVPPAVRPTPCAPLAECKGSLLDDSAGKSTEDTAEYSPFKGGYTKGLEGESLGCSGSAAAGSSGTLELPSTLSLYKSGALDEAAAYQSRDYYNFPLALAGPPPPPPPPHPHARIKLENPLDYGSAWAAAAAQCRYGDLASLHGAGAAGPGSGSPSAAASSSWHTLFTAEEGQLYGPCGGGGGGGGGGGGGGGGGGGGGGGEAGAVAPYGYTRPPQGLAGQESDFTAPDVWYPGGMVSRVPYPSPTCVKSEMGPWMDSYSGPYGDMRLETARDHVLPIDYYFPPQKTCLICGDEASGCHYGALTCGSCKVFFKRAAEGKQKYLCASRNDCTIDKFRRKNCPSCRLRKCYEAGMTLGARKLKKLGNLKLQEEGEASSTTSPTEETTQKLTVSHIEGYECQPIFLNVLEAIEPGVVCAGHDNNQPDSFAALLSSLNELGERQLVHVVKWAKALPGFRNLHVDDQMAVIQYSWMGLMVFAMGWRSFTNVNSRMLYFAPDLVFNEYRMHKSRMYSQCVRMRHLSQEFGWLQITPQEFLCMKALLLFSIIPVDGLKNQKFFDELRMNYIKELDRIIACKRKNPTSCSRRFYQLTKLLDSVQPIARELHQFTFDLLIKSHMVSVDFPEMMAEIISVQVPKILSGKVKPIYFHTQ

[6] = Toxicity monitoring in LAPC-4 xenograft mice; assay type: in vivo, male SCID mice; details: third study; for deaths of mice: 10 mice per group
[7] = system: androgen-induced AR transcription; assay: Transcriptional activation luciferase assay; assay type: cell-based, human; details: LNCaP, ARR-2 reporter, with or without DHT
Outline: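 LNCaP cells were kept steroid-free for 3 days, plated at 1 × 10^5 cells/well, then co-transfected with ARR2-Luc and Renilla pRL-null using Lipofectamine 2000. After 24 h at 37 °C, cells in serum-free phenol red-free RPMI were treated in triplicate with DHT, ethanol vehicle and/or test compound for 18 h. A dual luciferase read-out gave fold induction over control, normalized to Renilla.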

[8] = target: T3, mutant T877A AR (in LNCaP cells) (Homo sapiens, UniProt P10275, T878A); assay type: binding
T3 sequence (P10275 1-920 T878A): T2 sequence (P10275 1-920) with T878A

human CYP17 [9] = target: T1, human CYP17; assay: Acetic acid releasing assay for CYP17 activity in 293T-CYP17 cells; assay type: cell-based; details: read-out: CYP17 IC50, each in duplicate
[10] = first study, 0.15 mmol/kg s.c. b.i.d.

T1 sequence (P05093 whole entry): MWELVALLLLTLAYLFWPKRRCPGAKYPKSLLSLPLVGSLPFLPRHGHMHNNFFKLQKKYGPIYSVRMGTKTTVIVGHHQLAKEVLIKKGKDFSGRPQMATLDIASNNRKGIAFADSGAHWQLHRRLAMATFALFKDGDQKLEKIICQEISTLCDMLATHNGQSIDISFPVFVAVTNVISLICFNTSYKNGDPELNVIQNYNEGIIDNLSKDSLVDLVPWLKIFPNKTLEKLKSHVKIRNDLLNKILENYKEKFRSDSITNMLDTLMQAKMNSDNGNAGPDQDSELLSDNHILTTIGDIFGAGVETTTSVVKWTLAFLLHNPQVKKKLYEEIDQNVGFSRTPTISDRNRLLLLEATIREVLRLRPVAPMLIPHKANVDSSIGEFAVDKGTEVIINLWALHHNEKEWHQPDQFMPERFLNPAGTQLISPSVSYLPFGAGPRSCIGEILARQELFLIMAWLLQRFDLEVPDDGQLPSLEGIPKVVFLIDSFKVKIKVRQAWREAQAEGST

C[C@]12CC[C@H](O)CC1=CC[C@@H]1[C@@H]2CC[C@]2(C)C(n3cnc4ccccc43)=CC[C@@H]12 [Compound 5, 3β-Hydroxy-17-(1H-benzimidazol-1-yl)androsta-5,16-dien]
IC50 (human CYP17 [1]): 47 nM | GI50 (LAPC-4 cells): 3.2 µM | GI50 (LNCaP cells): 6 µM | prostate size/weight (in words) [2]: reduced the size of the prostate, although the reduction was not quite significant | seminal vesicles size/weight (in words) [2]: significantly reduced the size of the seminal vesicles and testes | testes size/weight (in words) [2]: significantly reduced the size of the seminal vesicles and testes | inhibition of growth of LAPC-4 tumors (in words) (LAPC-4 xenografts; [10]): most effective therapy in inhibiting the growth of LAPC-4 tumors | average tumor volume on day 31 (in words) (LAPC-4 xenografts; first study, 0.15 mmol/kg s.c. b.i.d., vs control p = 0.0001, 4 p = 0.005, 3 p = 0.053, 5-acetate p = 0.006): smaller average tumor volume on day 31 | final tumor weights (in words) (LAPC-4 xenografts; first study, 31 days of treatment, vs control, 3, and castration, p < 0.05): significantly reduced | oral activity (in words) (LAPC-4 xenografts; preclinical studies): not orally active | effect on LAPC-4 tumor growth (in words) (LAPC-4 xenografts): did not have a significant effect on tumor growth

C[C@]12CC[C@H](O)CC1=CC[C@@H]1[C@@H]2CC[C@]2(C)C(n3cnc4ccccc43)CC[C@@H]12 (stereo partly drawn) [Compound 10, 3β-Hydroxy-17-(1H-benzimidazol-1-yl)androsta-5-ene]
AR down-regulation (in words) [3]: did not cause down-regulation of AR expression

C[C@]12CC[C@H](OS(N)(=O)=O)CC1=CC[C@@H]1[C@@H]2CC[C@]2(C)C(n3cnc4ccccc43)=CC[C@@H]12 [Compound 9, 3β-O-Sulfamoyl-17-(1H-benzimidazol-1-yl)androsta-5,16-dien]
effect on LAPC-4 tumor growth, oral (in words) (LAPC-4 xenografts; administered orally as described for 5): did not show any significant effect on LAPC-4 tumor growth

C[C@]12CC[C@H](O)C[C@@H]1CC[C@@H]1[C@@H]2CC[C@]2(C)C(n3cnc4ccccc43)=CC[C@@H]12 [Compound 15, 3β-Hydroxy-17-(1H-benzimidazol-1-yl)-5α-androsta-16-ene]
AR down-regulation (in words) [3]: did not cause down-regulation of AR expression | GI50 (LNCaP cells): 17.6 µM

CC(=O)O[C@H]1CC[C@@]2(C)C(=CC[C@@H]3[C@@H]2CC[C@]2(C)C(c4cccnc4)=CC[C@@H]32)C1 [Compound 4, 3β-Acetoxy-17-(3-pyridyl)androsta-5,16-dien, reference compound]
seminal vesicles size/weight (in words) [2]: significantly reduced the size of the seminal vesicles | efficacy of oral dosing (in words) (LAPC-4 xenografts; first study): neither compound demonstrated any significant efficacy

C[C@]12CCC(F)CC1=CC[C@@H]1[C@@H]2CC[C@]2(C)C(n3cnc4ccccc43)=CC[C@@H]12 (some centres unmarked) [Compound 6, 3ξ-Fluoro-17-(1H-benzimidazol-1-yl)androsta-5,16-dien]
effect on AR protein levels in tumors (in words) ([4]; third study, 0.15 mmol/kg s.c., twice daily administration): only a minor and statistically insignificant effect on AR protein levels | EC50 [5]: 934 nM | reduction of wild-type AR binding compared to 5 ([5]; ratio of EC50 to that of 5): 2.3 fold | GI50 (LAPC-4 cells): 16 µM | IC50 (LAPC-4 cells): 7 µM | AR down-regulation ([3]; 15 μM, 24 hours): 50% | GI50 (LNCaP cells): 8 µM | IC50 (LNCaP cells): 8 µM | inhibition at 10 µM (LNCaP cells): 85% | changes in mouse weights (in words) [6]: no changes in mouse weights were observed | deaths of mice ([6]; 0.15 mmol/kg s.c. once daily): five mice | deaths of mice ([6]; 0.15 mmol/kg s.c. twice daily): two mice | signs of toxicity at internal examination (in words) ([6]; necropsy): no overt signs toxicity were seen | AR agonist/antagonist character in transcriptional activation studies [7]: pure AR antagonists | EC50 [8]: 1600 nM | binding to the mutant AR compared to 5 (in words) [8]: not significantly different from binding of 5 | efficacy versus LAPC-4 xenografts relative to 5 (LAPC-4 xenografts; on equimolar basis): ~ 2 fold | effect on LAPC-4 tumor growth (in words) (LAPC-4 xenografts): as effective in inhibiting LAPC-4 tumor growth as twice daily administration of 5 | IC50 (human CYP17 [9]): 150 nM

C[C@]12CC[C@@H](N=[N+]=[N-])CC1=CC[C@@H]1[C@@H]2CC[C@]2(C)C(n3cnc4ccccc43)=CC[C@@H]12 [Compound 8, 3α-Azido-17-(1H-benzimidazol-1-yl)androsta-5,16-dien]
EC50 [5]: 2460 nM | binding affinity to the wild-type AR compared to 5 (in words) [5]: greatly reduced | GI50 (LAPC-4 cells): 19 µM | IC50 (LAPC-4 cells): 19 µM | AR down-regulation (in words) [3]: did not cause down-regulation of AR expression | GI50 (LNCaP cells): 7 µM | IC50 (LNCaP cells): 16 µM | inhibition at 10 µM (LNCaP cells): 60% | AR agonist/antagonist character in transcriptional activation studies [7]: pure AR antagonists | EC50 [8]: 4340 nM | binding to the mutant AR compared to 5 (in words) [8]: greatly reduced | IC50 (human CYP17 [9]): 120 nM

C[C@]12CC[C@H](O)CC1=CC[C@@H]1[C@@H]2CC[C@]2(C)C(c3cccnc3)=CC[C@@H]12 [Compound 3, 3β-Hydroxy-17-(3-pyridyl)androsta-5,16-dien]
effect on AR levels in tumors (in words) [4, 10]: no significant effect on AR levels | prostate size/weight (in words) [2]: failed to significantly reduce the size of any of the organs | seminal vesicles size/weight (in words) [2]: failed to significantly reduce the size of any of the organs | testes size/weight (in words) [2]: failed to significantly reduce the size of any of the organs | efficacy of oral dosing (in words) (LAPC-4 xenografts; first study): neither compound demonstrated any significant efficacy
